# Measured values taken from PMC2669314 (Journal of medicinal chemistry, 2009).
# Like-named read-outs stand apart in the source and are kept apart here. Where a SMILES comes first, the peptide text is derived from it. [ ]: non-standard residue; d: D form. The star is where a group is joined. FITC = O=C1OC2(c3ccc(O)cc3Oc3cc(O)ccc32)c2ccc(NC(=S)*)cc21; pY = N[C@@H](Cc1ccc(OP(=O)(O)O)cc1)C(=O)O; Ahx = NCCCCCC(=O)O
# T1: Shc SH2 domain (Homo sapiens, UniProt P29353)
# T1 sequence (P29353 488-579 limits assumed): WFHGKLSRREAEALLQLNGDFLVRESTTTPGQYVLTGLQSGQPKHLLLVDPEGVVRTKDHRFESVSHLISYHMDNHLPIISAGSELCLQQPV
# T2: Shc SH2 domain protein (UniProt P29353)
# T2 sequence: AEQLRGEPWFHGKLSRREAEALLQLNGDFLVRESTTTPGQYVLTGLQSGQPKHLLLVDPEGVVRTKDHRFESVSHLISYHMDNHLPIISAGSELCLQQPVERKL
# B1: Ac-pY-Q-G-L-amide (peptide)
# peptide: YQGL
# HELM: PEPTIDE1{[ac].[O=C([C@H](Cc1ccc(OP(=O)(O)O)cc1)N[*:1])[*:2]].Q.G.L.[am]}$$$$V2.0
# SMILES: CC(=O)N[C@@H](Cc1ccc(OP(=O)(O)O)cc1)C(=O)N[C@@H](CCC(N)=O)C(=O)NCC(=O)N[C@@H](CC(C)C)C(N)=O
# How the values were obtained:
# [1] = target: T1, Shc SH2 domain; test: Fluorescence anisotropy competition assay using peptide 8 as reference peptide; assay type: binding
# [2] = target: T1, Shc SH2 domain; test: Steady state; assay type: binding; conditions: for Kd ± s.d.: Table 1, FITC-labelled peptides, n.b. = no binding
# Method in brief: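 Direct titration: 5 nM N-terminal fluorescein-labelled peptide in 1× BS with 10% (v/v) DMSO, with Shc protein serially diluted in from a 100 μM starting concentration. Excitation at 485 nm and parallel/perpendicular emission at 535 nm. Kd comes from fitting anisotropy against protein concentration to a single-site quadratic binding model, corrected for the bound/free fluorescence intensity ratio.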
# [3] = target: T2, Shc SH2 domain protein; test: fluorescence polarisation
# [4] = target: FITC-NH-(CH2)3-CO-L-pY-Q-G-L-S-amide; test: fluorescence polarisation
# [5] = target: FITC-NH-(CH2)2-CO-L-pY-Q-G-L-S-amide; test: fluorescence polarisation
# [6] = target: FITC-NH-(CH2)4-CO-pY-Q-G-L-S-amide; test: fluorescence polarisation
# [7] = target: FITC-pY-Q-G-L-S-amide; test: fluorescence polarisation
# [8] = target: FITC-NH-(CH2)2-CO-pY-Q-G-L-S-amide; test: fluorescence polarisation
# [9] = target: FITC-NH-(CH2)3-CO-pY-Q-G-L-S-amide; test: fluorescence polarisation
# [10] = target: FITC-NH-(CH2)4-CO-L-pY-Q-G-L-S-amide; test: fluorescence polarisation
# [11] = target: FITC-NH-(CH2)5-CO-pY-Q-G-L-S-amide; test: fluorescence polarisation
# [12] = target: T2, Shc SH2 domain protein; test: fluorescence polarisation; remark: listed apart in the source
molecule,measurement,setting,value
CC(=O)N[C@@H](Cc1ccc(OP(=O)(O)O)cc1)C(=O)N[C@@H](CCC(N)=O)C(=O)NCC(N)=O [Ac-pY-Q-G-amide] (HELM PEPTIDE1{[ac].[O=C([C@H](Cc1ccc(OP(=O)(O)O)cc1)N[*:1])[*:2]].Q.G.[am]}$$$$V2.0),IC50,[1],> 500 µM
FITC-NH-(CH2)-CO-pY-Q-G-L-S-amide (YQGLS; not fully specified; FITC-NH-(CH2)-CO- on the N-terminus; phosphotyrosine at 1; C-terminal amide) [compound 5],Kd ± s.d.,[2],n.b.
FITC-NH-(CH2) -CO-L-pY-Q-G-L-S-amide (LYQGLS; not fully specified; FITC-NH-(CH2)-CO- on the N-terminus; phosphotyrosine at 2; C-terminal amide) [compound 10],Kd ± s.d.,[2],n.b.
CC(=O)N[C@@H](Cc1ccc(OP(=O)(O)O)cc1)C(=O)N[C@@H](CCC(N)=O)C(=O)NCC(=O)N[C@@H](CC(C)C)C(=O)N[C@@H](CO)C(N)=O [Ac-pY-Q-G-L-S-amide] (HELM PEPTIDE1{[ac].[O=C([C@H](Cc1ccc(OP(=O)(O)O)cc1)N[*:1])[*:2]].Q.G.L.S.[am]}$$$$V2.0),IC50,[1],112.5 ± 0.7 µM
same,Shc SH2 domain binding affinity relative to parent Gly-containing peptide 45,[1]; relative to 45 (IC50 = 248 μM),approximate doubling of binding affinity
"Ac-pY-Q-G-L-S-NHR, R = homoallyl, no N-allyl substitution (peptide 35)",IC50,[3],165 µM
"Ac-pY-Q-G-L-S-NHR, R = allyl, no N-allyl substitution (peptide 31)",IC50,[3],189 µM
"CC(C)C[C@H](NC(=O)CNC(=O)[C@H](CCC(N)=O)NC(=O)[C@H](Cc1ccc(OP(=O)(O)O)cc1)NC(=O)[C@H](CC(C)C)NC(=O)CCCCCNC(=S)Nc1ccc2c(c1)C(=O)OC21c2ccc(O)cc2Oc2cc(O)ccc21)C(=O)N[C@@H](CO)C(N)=O [compound 14, FITC-NH-(CH2)5-CO-L-pY-Q-G-L-S-amide] ({FITC-Ahx}-L[pY]QGLS-NH2)",Kd ± s.d.,[2],n.b.
Ac-pY-Q-G-L-S-amide (peptide),IC50,[3],112 µM
"CC(=O)NCCCCC(=O)N[C@@H](Cc1ccc(OP(=O)(O)O)cc1)C(=O)N[C@@H](CCC(N)=O)C(=O)NCC(=O)N[C@@H](CC(C)C)C(=O)N[C@@H](CO)C(N)=O [compound 15, Ac-NH-(CH2)4-CO-pY-Q-G-L-S-amide] (HELM PEPTIDE1{[ac].[O=C(CCCCN[*:1])[*:2]].[O=C([C@H](Cc1ccc(OP(=O)(O)O)cc1)N[*:1])[*:2]].Q.G.L.S.[am]}$$$$V2.0)",IC50,[1],158 ± 10 µM
"CC(C)C[C@H](NC(=O)CNC(=O)[C@H](CCC(N)=O)NC(=O)[C@H](Cc1ccc(OP(=O)(O)O)cc1)NC(=O)[C@H](CC(C)C)NC(=S)Nc1ccc2c(c1)C(=O)OC21c2ccc(O)cc2Oc2cc(O)ccc21)C(=O)N[C@@H](CO)C(N)=O [compound 3, FITC-L-pY-Q-G-L-S-amide] (HELM PEPTIDE1{[O=C1OC2(c3ccc(O)cc3Oc3cc(O)ccc32)c2ccc(NC(=S)[*:2])cc21].L.[O=C([C@H](Cc1ccc(OP(=O)(O)O)cc1)N[*:1])[*:2]].Q.G.L.S.[am]}$$$$V2.0)",Kd,[2]; FITC-containing peptides,complete loss of binding affinity
same,Kd ± s.d.,[2],n.b. ^b
Shc SH2 domain protein (from UniProt P29353 480-583) (domain or fragment),Kd,[4],8.6 µM
same,Kd,[5],7.6 µM
same,Kd,[6],0.35 µM
same,Kd,[7],12.4 µM
same,Kd,[8],1.09 µM
same,Kd,[9],7.2 µM
same,Kd,[10],8.9 µM
same,Kd,[11],4.7 µM
"Ac-[pY]QGL-{NH‑allyl} [Ac-pY-Q-G-L-NHR, R = allyl, no N-allyl substitution (peptide 38)]",IC50,[12],91 µM
B1,IC50,[12],248 µM
